Results of several laboratories.
Protocols differ between the studies behind these lines.
Target: Dual specificity mitogen-activated protein kinase kinase 2 (MAP2K2, Homo sapiens, UniProt P36507)

| Compound | effect on | technique | concentration | remaining binding [%] |
| --- | --- | --- | --- | --- |
| Cc1cnn2ncc(-c3ccnc(N(C)C)n3)c2c1 | binding | – | 1 µM | 100 |
| CC(C)(C)c1ccc(-c2nc(CBr)nn2-c2cccc(O)c2)cc1 | cell-free assay | competition with immobilised ligand | 10 µM | 90 |
| C[C@@H]1CN(c2ccc3ncc(-c4ccc5[nH]nc(C6CC6)c5c4)n3n2)C[C@H](C)O1 | binding | competition with immobilised ligand | 50 nM | 72 |
| N[C@H]1CCN(c2nccc(-c3cnn4ncccc34)n2)C1 | binding | – | 1 µM | 100 |
| CN(C)CC#Cc1ccc(OCCCc2sc(N3CCc4cccc(C(=O)Nc5nc6ccccc6s5)c4C3)nc2C(=O)O)c(F)c1 | cell-free assay | competition with immobilised ligand | 1 µM | 100 |
| O=C(c1ccc(Nc2ncc(Cl)c(-c3ccc(Cl)s3)n2)cc1)N1CCC(N2CCCC2)CC1 | binding | competition with immobilised ligand | 1 µM | 15 |
| O=C(NCC1CCOCC1)c1n[nH]cc1NC(=O)c1c(F)cccc1F | binding | competition with immobilised ligand | 1 µM | 100 |
| C=CC(=O)N1CCC(C(=O)NCC(=O)N2CCN(c3nc(-c4cnc(N)nc4C(F)F)nc(N4CCOCC4)n3)CC2)CC1 | binding | competition with immobilised ligand | 1 µM | 59 |
| FC(F)(F)Oc1cccc(-c2cnc3ccc(-c4ccncc4)nn23)c1 | cell-free assay | competition with immobilised ligand | 5 µM | 72 |
| Cc1nccc(COC(=O)N2C[C@@H]3[C@@H](CNC(=O)c4ccc5[nH]nnc5c4)[C@@H]3C2)n1 | cell-free assay | competition with immobilised ligand | 1 µM | 84 |
| Cc1cnc(Nc2ccc(C(=O)N3CCC(N4CCCC4)CC3)cc2)nc1-c1cc2ccccc2s1 | binding | competition with immobilised ligand | 1 µM | 26 |
| CN(c1nccc(-c2cnn3ncccc23)n1)C1CC1 | binding | – | 1 µM | 100 |
| O=C(c1ccc(Nc2ncc(Cl)c(-c3cc4ccccc4s3)n2)cc1)N1CCC(N2CCCC2)CC1 | binding | competition with immobilised ligand | 1 µM | 27 |
| CNC(=O)[C@@H]1CC[C@@H](n2c(-c3ccc4cnccc4c3)nc3ccc(C(=O)NCc4cccc(C(N)=O)c4)cc32)C1 | binding | competition with immobilised ligand | 1 µM | 79 |
| CC(=O)N1CCC(c2ccc(C(=O)NC(=N)N)cc2C(F)(F)F)CC1 | cell-free assay | competition with immobilised ligand | 1 µM | 96 |
| C[C@@H](c1ccc(-n2cnc3c(N)ncnc32)cc1)N1CCc2nn(C)c(Cc3ccccc3)c2C1=O | binding | competition with immobilised ligand | 0.1 µM | 92 |
| CC(=O)Nc1c(C(C)=O)c(=O)n(C)c2nc(-c3ccc(Cl)cc3Cl)c(-c3ccc(Cl)cc3)cc12 | cell-free assay | competition with immobilised ligand | 1 µM | 100 |
| CN(CCCC(F)(F)F)c1nccc(-c2cnn3ncccc23)n1 | binding | – | 1 µM | 100 |
| CCOC(=O)c1cc2cc(-c3cc(C(=O)NCc4ccc(C(=O)O)cc4)nn3C)ccc2[nH]1 | cell-free assay | competition with immobilised ligand | 0.1 µM | 83 |
| CN(C)c1ncc(F)c(-c2cnn3ncccc23)n1 | binding | – | 1 µM | 74 |
| O=C(NS(=O)(=O)c1ccc(NCC2CCOCC2)c([N+](=O)[O-])c1)c1ccc(N2CCN(Cc3ccc(C(F)(F)F)cc3-c3ccc(Cl)cc3)CC2)cc1Oc1cnc2[nH]ccc2c1 | cell-free assay | competition with immobilised ligand | 1 µM | 100 |
| C[C@H]1CCN(c2nccc(-c3cnn4ncccc34)n2)C1 | binding | – | 1 µM | 100 |
| C[C@@H]1CN(c2cc(-c3n[nH]c4ccc(OC5(C)CC5)cc34)ncn2)C[C@H](C)O1 | cell-free assay | competition with immobilised ligand | 0.1 µM | 85 |
| COc1cnc(Nc2cccc(S(N)(=O)=O)c2)nc1N1CCN(c2ccccc2)C(=O)C1 | binding | competition with immobilised ligand | 1 µM | 94 |
